Substrate in series [1]: COC(=O)C1CC(c2cc(Br)ccc2OCc2ccc(OC)cc2)=NO1
Nature of the series: (§1) Vmax (maximal I influx) of compound against CFTR (cystic fibrosis transmembrane conductance regulator) in rat was determined. Summed up: (§2)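 Cells stably co-expressing human wild-type CFTR and YFP-H148Q were grown to confluence in 96-well plates and washed in PBS. Compounds were added from DMSO stocks, with full dose–responses run. A 100 mM inward iodide gradient was applied at 37 °C. Iodide influx was taken from the slope of the YFP fluorescence time course. Kd and Vmax (mM/s) are means of three or more experiments.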

Substrate in series [2]: COC(=O)C1CC(c2ccccc2OCc2ccc(Br)cc2)=NO1
The description is as §1. Summed up:
as §2

Substrate in series [3]: COC(=O)C1CC(c2ccccc2OCc2ccc(OC)cc2)=NO1
The description is as §1. In short, it runs like this:
as §2

Substrate in series [4]: COC(=O)C1CC(c2ccccc2OCc2cccc(OC)c2)=NO1
The description is as §1. In short, it runs like this:
as §2

Substrate in series [5]: COC(=O)c1cc(-c2ccccc2OCc2ccc(Br)cc2)no1
The description is as §1. Summed up: as §2

Substrate in series [6]: COC(=O)c1onc(-c2ccccc2OCc2ccc(Br)cc2)c1C(=O)OC
The description is as §1. Summed up: as §2

Substrate in series [7]: COc1ccc(COc2ccc(Br)cc2-c2cc(CO)on2)cc1
Described as §1. Summed up:
as §2

Substrate in series [8]: COc1ccc(COc2ccccc2-c2cc(CCO)on2)cc1
The series is described as §1. Summed up:
as §2

Substrate in series [9]: COc1ccc(COc2ccccc2-c2cc(CO)on2)cc1
The description is as §1. Summed up: as §2

Substrate in series [10]: COc1ccc(COc2ccccc2C2=NOC(CCl)C2)cc1
The series is described as §1. Summed up: as §2

Substrate in series [11]: COc1ccc(COc2ccccc2C2=NOC(CO)C2)cc1
The series is described as §1. Summed up: as §2

Substrate in series [12]: COc1cccc(COc2ccccc2-c2cc(CCO)on2)c1
Described as §1. Summed up:
as §2

Substrate in series [13]: COc1cccc(COc2ccccc2-c2cc(CO)on2)c1
The description is as §1. Summed up:
as §2

Substrate in series [14]: COc1cccc(COc2ccccc2C2=NOC(CCl)C2)c1
Described as §1. Summed up: as §2

Substrate in series [15]: COc1cccc(COc2ccccc2C2=NOC(CO)C2)c1
Described as §1. In short, it runs like this: as §2

Substrate in series [16]: ClCc1cc(-c2ccccc2OCc2ccc(Br)cc2)no1
The series is described as §1. Summed up:
as §2

Substrate in series [17]: OCCc1cc(-c2ccccc2OCc2ccc(Br)cc2)no1
Described as §1. Summed up: as §2

Substrate in series [18]: OCc1cc(-c2ccccc2OCc2ccc(Br)cc2)no1
Described as §1. In short, it runs like this:
as §2

B1: Cystic fibrosis transmembrane conductance regulator (Rattus norvegicus), P34158 (protein)
chain: MQKSPLEKASFISKLFFSWTTPILRKGYRHHLELSDIYQAPSSDSADHLSEKLEREWDREQASKKKPQLIHALRRCFVWRFVFYGVLLYLGEVTKAVQPVLLGRIIASYDPDNTEERSIAIYLGIGLCLLFIVRTLLLHPAIFGLHHIGMQMRIAMFSLIYKKTLKLSSRVLDKISIGQLISLLSNNLNKFDEGLALAHFIWIAPLQVVLLMGLLWDLLQFSAFCGLGLLIVLVIFQAILGKMMVKYRDKRAAKINERLVITSEVIDNIYSVKAYCWESAMEKIIESLREEELKMTRRSAYMRFFTSSAFFFSGFFVVFLSVLPYTVINGIVLRKIFTTISFCIVLRMSVTRQFPTAVQIWYDSLGMIRKIQDFLQTQEYKVLEYNLMFTGLVMENVTAFWEEGFQELLEKVQLNNDDRKTSNGENHLSFSHLCLVGNPVLKNINLNIKKGEMLAITGSTGAGKTSLLMLILGELEASEGIIKHSGRVSFSSQISWIMPGTIKENIIFGVSYDEYRYKSVVKACQLQEDITKFAEQDNTVLGEGGVTLSGGQRARISLARAVYKDADLYLLDSPFGYLDVLTEEQIFESCVCKLMASKTRILVTSKMEQLKKADKILILHEGSSYFYGTFSELQSLRPDFSSKLMGYDTFDQFTEERRSSILTETLRRFSVDDASTTWNKAKQSFRQTGEFGEKRKNSILSSFSSVKKISIVQKTPLSIEGESDDLQERRLSLVPDSEHGEAALPRSNMITAGPTFPGRRRQSVLDLMTFTPSSVSSSLQRTRASIRKISLAPRISLKEEDIYSRRLSQDSTLNITEEINEEDLKECFFDDMVKIPTVTTWNTYLRYFTLHRGLFAVLIWCVLVFLVEVAASLFVLWLLKNNPVNGGNNGTKIANTSYVVVITSSSFYYIFYIYVGVADTLLALSLFRGLPLVHTLITASKILHRKMLHSILHAPMSTFNKLKAGGILNRFSKDIAILDDFLPLTIFDFIQLLFIVVGAIIVVSALQPYIFLATVPGLAVFILLRAYFLHTSQQLKQLESEGRSPIFTHLVTSLKGLWTLRAFRRQTYFETLFHKALNLHTANWFMYLATLRWFQMRIDMIFVLFFIVVTFISILTTGEGEGTTGIILTLAMNIMSTLQWAVNSSIDTDSLMRSVSRVFKFIDIQTEESICTKIMKELHSEDSPNALVIKNEHVKKCDTWPSGGEMVVKDLTVKYVDDGNAILENISFSISPGQRVGLLGRTGSGKSTLLSAFLRMLNIKGEIQIDGVSWNSMTLQEWRKAFGVITQKVFIFSGTFRQNLDPNGKWRDEEIWKVADQVGLKSVIEQFPGQLNFTLVDGGYVLSHGHKQLMCLARSVLSKAKIILLDEPSANLDPITYQVIRRVLRQAFAGCTVVLCEHRIEAMLDCQRFLVIEQGNVWQYESLQALLSEKSVFQRALSSSEKMKLFHGRHSSKQKPRTQITAVKEETEEEVQETRL
In general, Vmax refers to the top rate of the reaction or transport when substrate is in excess. For the protein B1, the Vmax was found to be 1.04 mM/s in [1]; 0.81 mM/s in [2]; 1.13 mM/s in series [3]; 1.08 mM/s in series [4]; 1.01 mM/s in series [5]; 0.97 mM/s in series [6]. Further, the Vmax turned out to be 1.03 mM/s in [7]; 1.05 mM/s in series [8]; 1.06 mM/s in [9]; 1.2 mM/s in series [10]; 1.07 mM/s in series [11]; 0.94 mM/s in series [12]. The Vmax in series [13] came out at 1.04 mM/s; in series [14] it was 1.02 mM/s; in [15], 0.99 mM/s; in series [16] it was 1.02 mM/s; in [17], 1.02 mM/s; in series [18] it was 1.06 mM/s.

Values taken from ChEMBL document CHEMBL1136128, “3-(2-Benzyloxyphenyl)isoxazoles and isoxazolines: synthesis and evaluation as CFTR activators” (Bioorg Med Chem Lett, 2003).
